Active and inactive are the calls of the source. No cut-off for these calls is given here.
Experiments:
[1] = test system: Vero; test: Cytotoxicity against african green monkey Vero cells assessed as change in cell morphology up to 100 uM; assay type: cell-based; details: chlorocebus sabaeus
Outline: (§1)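 Uninfected host-cell cultures were examined under the microscope. MCC was taken as the lowest compound concentration producing a detectable alteration of normal cell morphology, assessed at concentrations up to 100 μM.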

[2] = test system: Feline coronavirus; test: Antiviral activity against Feline coronavirus infected in CrFK cells assessed as inhibition of viral plaque formation at 250 uM; assay type: functional, organism-based
Outline: (§2)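 Confluent host cell monolayers were inoculated with 100 CCID50 of virus in the presence of test compound at serial dilutions (250, 50, 10, … μM). Viral cytopathicity was scored once it reached completion in untreated virus-infected controls.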

[3] = test system: Mammalian orthoreovirus 1; test: Antiviral activity against Reovirus-1 infected in african green monkey Vero cells assessed as inhibition of viral plaque formation at 250 uM; assay type: functional, organism-based; outline: as §2
[4] = test system: Sindbis virus; test: Antiviral activity against Sindbis virus infected in african green monkey Vero cells assessed as inhibition of viral plaque formation at 250 uM; assay type: functional, organism-based; outline: as §2
[5] = test system: Vesicular stomatitis virus; test: Antiviral activity against Vesicular stomatitis virus infected in human HEL cells assessed as inhibition of viral plaque formation at 250 uM; assay type: functional, organism-based; outline: as §2
[6] = test system: Human alphaherpesvirus 3; test: Antiviral activity against thymidine kinase-deficient Varicella Zoster virus 07/1 infected in human HEL cells assessed as inhibition of viral plaque formation at 250 uM; assay type: functional, organism-based
[7] = test system: Human alphaherpesvirus 2; test: Antiviral activity against Herpes simplex virus 2 G infected in human HEL cells assessed as inhibition of viral plaque formation at 250 uM; assay type: functional, organism-based; details: strain G
[8] = test system: Human immunodeficiency virus 2; test: Antiviral activity against Human immunodeficiency virus 2 infected in human CEM cells assessed as inhibition of virus-induced giant cell formation after 4 days by microscopic analysis; assay type: functional, organism-based; details: CCRF-CEM
Outline: (§3)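 CEM cells at about 3 × 10⁵ cells/cm³ were infected with 100 CCID50/mL of HIV-1(IIIB) or HIV-2(ROD), then seeded into wells holding test compound dilutions. After 4 days at 37 °C, virus-induced giant cell formation was scored microscopically.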

[9] = test system: Human alphaherpesvirus 3; test: Antiviral activity against thymidine kinase-positive Varicella Zoster virus Oka infected in human HEL cells assessed as inhibition of viral plaque formation at 250 uM; assay type: functional, cell-based; details: strain Oka vaccine
[10] = test system: Human alphaherpesvirus 1; test: Antiviral activity against thymidine kinase-deficient acv-resistant Herpes simplex virus 1 KOS infected in human HEL cells assessed as inhibition of viral plaque formation at 250 uM; assay type: functional, organism-based
[11] = test system: HEL; test: Cytotoxicity against human HEL cells assessed as change in cell morphology up to 100 uM; assay type: cell-based; outline: as §1
[12] = test system: HeLa; test: Cytotoxicity against human HeLa cells 3 days by coulter counting; assay type: functional; details: 72 h
Outline: (§4)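 Cells were suspended at 300,000–500,000 cells/mL and added 1:1 to compound dilutions. Incubation was at 37 °C, 2 days for L1210 and 3 days for CEM, HeLa and HEL. Cells were counted with a Coulter counter. CC50 is the concentration inhibiting cell proliferation by 50%.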

[13] = test system: Coxsackievirus B4; test: Antiviral activity against Coxsackievirus B4 infected in human HeLa cells assessed as inhibition of viral plaque formation at 250 uM; assay type: functional, organism-based; outline: as §2
[14] = test system: MDCK; test: Cytotoxicity against MDCK cells assessed as change in cell morphology up to 100 uM; assay type: cell-based, Canis lupus familiaris; details: dog; outline: as §1
[15] = Cytotoxicity against CRFK cells assessed as change in cell morphology up to 100 uM; assay type: cell-based, Felis catus; details: cat; outline: as §1
[16] = test system: HeLa; test: Cytotoxicity against human HeLa cells assessed as change in cell morphology up to 100 uM; assay type: cell-based; outline: as §1
[17] = test system: Punta Toro virus; test: Antiviral activity against Punta Toro virus infected in african green monkey Vero cells assessed as inhibition of viral plaque formation at 250 uM; assay type: functional, organism-based
[18] = test system: Human respirovirus 3; test: Antiviral activity against Parainfluenza-3 virus infected in african green monkey Vero cells assessed as inhibition of viral plaque formation at 250 uM; assay type: functional, organism-based; outline: as §2
[19] = test system: Vaccinia virus; test: Antiviral activity against Vaccinia virus infected in human HEL cells assessed as inhibition of viral plaque formation at 250 uM; assay type: functional, organism-based; details: Orthopoxvirus vaccinia; outline: as §2
[20] = test system: L1210; test: Cytotoxicity against mouse L1210 cells 2 days by coulter counting; assay type: functional; details: L1210, 48 h; outline: as §4
[21] = test system: Vesicular stomatitis virus; test: Antiviral activity against Vesicular stomatitis virus infected in human Hela cells assessed as inhibition of viral plaque formation at 250 uM; assay type: functional, organism-based
[22] = test system: CCRF-CEM; test: Cytotoxicity against human CEM cells 3 days by coulter counting; assay type: functional; details: 72 h; outline: as §4
[23] = test system: Human alphaherpesvirus 1; test: Antiviral activity against Herpes simplex virus 1 KOS infected in human HEL cells assessed as inhibition of viral plaque formation at 250 uM; assay type: functional, organism-based; outline: as §2
[24] = test system: Human betaherpesvirus 5; test: Antiviral activity against Human cytomegalovirus Davis infected in human HEL cells assessed as inhibition of viral plaque formation at 250 uM; assay type: functional, organism-based
[25] = test system: Human betaherpesvirus 5; test: Antiviral activity against Human cytomegalovirus AD169 infected in human HEL cells assessed as inhibition of viral plaque formation at 250 uM; assay type: functional, organism-based
[26] = test system: Felid alphaherpesvirus 1; test: Antiviral activity against Felid herpesvirus 1 infected in CrFK cells assessed as inhibition of viral plaque formation at 250 uM; assay type: functional, organism-based; outline: as §2
[27] = test system: Coxsackievirus B4; test: Antiviral activity against Coxsackievirus B4 infected in african green monkey Vero cells assessed as inhibition of viral plaque formation at 250 uM; assay type: functional, organism-based; outline: as §2
[28] = test system: Human immunodeficiency virus 1; test: Antiviral activity against Human immunodeficiency virus 1 infected in human CEM cells assessed as inhibition of virus-induced giant cell formation after 4 days by microscopic analysis; assay type: functional, organism-based; details: CCRF-CEM; outline: as §3
[29] = test system: HEL; test: Cytotoxicity against human HEL cells 3 days by coulter counting; assay type: functional; details: 72 h; outline: as §4
[30] = test system: Respiratory syncytial virus; test: Antiviral activity against Respiratory syncytial virus infected in human HeLa cells assessed as inhibition of viral plaque formation at 250 uM; assay type: functional, organism-based; outline: as §2

## CCOP(=O)(OCC)[C@@H]1C[C@H](n2cc(-c3ccccn3)nn2)ON1C (relative stereo)
[1]
  Activity: Non-toxic
[2]
  Activity: inactive
[3]
  Activity: inactive
[4]
  Activity: inactive
[5]
  Activity: inactive
[6]
  Activity: inactive
[7]
  Activity: inactive
[8]
  Activity: inactive
[9]
  Activity: inactive
[10]
  Activity: inactive
[11]
  Activity: Non-toxic
[12]
  CC50: > 250 µM
[13]
  Activity: inactive
[14]
  Activity: Non-toxic
[15]
  Activity: Non-toxic
[16]
  Activity: Non-toxic
[17]
  Activity: inactive
[18]
  Activity: inactive
[19]
  Activity: inactive
[20]
  CC50: 206 µM
[21]
  Activity: inactive
[22]
  CC50: > 250 µM
[23]
  Activity: inactive
[24]
  Activity: inactive
[25]
  Activity: inactive
[26]
  Activity: inactive
[27]
  Activity: inactive
[28]
  Activity: inactive
[29]
  CC50: 78 µM
[30]
  Activity: inactive

## CCOP(=O)(OCC)[C@@H]1C[C@@H](n2cc(-c3ccccn3)nn2)ON1C (racemic)
[1]
  Activity: Non-toxic
[2]
  Activity: inactive
[3]
  Activity: inactive
[4]
  Activity: inactive
[5]
  Activity: inactive
[6]
  Activity: inactive
[7]
  Activity: inactive
[8]
  Activity: inactive
[9]
  Activity: inactive
[10]
  Activity: inactive
[11]
  Activity: Non-toxic
[12]
  CC50: > 250 µM
[13]
  Activity: inactive
[14]
  Activity: Non-toxic
[15]
  Activity: Non-toxic
[16]
  Activity: Non-toxic
[17]
  Activity: inactive
[18]
  Activity: inactive
[19]
  Activity: inactive
[20]
  CC50: ≥ 250 µM
[21]
  Activity: inactive
[22]
  CC50: > 250 µM
[23]
  Activity: inactive
[24]
  Activity: inactive
[25]
  Activity: inactive
[26]
  Activity: inactive
[27]
  Activity: inactive
[28]
  Activity: inactive
[29]
  CC50: 62 µM
[30]
  Activity: inactive

## CCOP(=O)(OCC)[C@@H]1C[C@@H](n2cc(Cn3ccc(=O)[nH]c3=O)nn2)ON1C (relative stereo)
[2]
  Activity: inactive
[3]
  Activity: inactive
[4]
  Activity: inactive
[5]
  Activity: inactive
[6]
  Activity: inactive
[7]
  Activity: inactive
[8]
  Activity: inactive
[9]
  Activity: inactive
[10]
  Activity: inactive
[12]
  CC50: ≥ 250 µM
[13]
  Activity: inactive
[17]
  Activity: inactive
[18]
  Activity: inactive
[19]
  Activity: inactive
[20]
  CC50: > 250 µM
[21]
  Activity: inactive
[22]
  CC50: > 250 µM
[23]
  Activity: inactive
[24]
  Activity: inactive
[25]
  Activity: inactive
[26]
  Activity: inactive
[27]
  Activity: inactive
[28]
  Activity: inactive
[29]
  CC50: > 100 µM
[30]
  Activity: inactive

## CCOP(=O)(OCC)[C@@H]1C[C@H](n2cc(-c3nccn3C)nn2)ON1C
[2]
  Activity: inactive
[3]
  Activity: inactive
[4]
  Activity: inactive
[5]
  Activity: inactive
[6]
  Activity: inactive
[7]
  Activity: inactive
[8]
  Activity: inactive
[9]
  Activity: inactive
[10]
  Activity: inactive
[12]
  CC50: > 250 µM
[13]
  Activity: inactive
[17]
  Activity: inactive
[18]
  Activity: inactive
[19]
  Activity: inactive
[20]
  CC50: ≥ 250 µM
[21]
  Activity: inactive
[22]
  CC50: > 250 µM
[23]
  Activity: inactive
[24]
  Activity: inactive
[25]
  Activity: inactive
[26]
  Activity: inactive
[27]
  Activity: inactive
[28]
  Activity: inactive
[29]
  CC50: > 100 µM
[30]
  Activity: inactive

## CCOP(=O)(OCC)[C@@H]1C[C@H](n2cc(C(=O)OC)nn2)ON1C (relative stereo)
[2]
  Activity: inactive
[3]
  Activity: inactive
[4]
  Activity: inactive
[5]
  Activity: inactive
[6]
  Activity: inactive
[7]
  Activity: inactive
[8]
  Activity: inactive
[9]
  Activity: inactive
[10]
  Activity: inactive
[12]
  CC50: > 250 µM
[13]
  Activity: inactive
[17]
  Activity: inactive
[18]
  Activity: inactive
[19]
  Activity: inactive
[20]
  CC50: 166 µM
[21]
  Activity: inactive
[22]
  CC50: > 250 µM
[23]
  Activity: inactive
[24]
  Activity: inactive
[25]
  Activity: inactive
[26]
  Activity: inactive
[27]
  Activity: inactive
[28]
  Activity: inactive
[29]
  CC50: > 100 µM
[30]
  Activity: inactive
